In the library only some 2.4% were active in any assay of this set; here they are far more common.
Casp6 inh = human caspase-6 inhibitors, primary screen, biochemical, VEID-R110 fluorescence, single point, set 2; 350,000 tested, 0.53% active; purified caspase-6, Z-VEID-R110 cleavage fluorescence; inhibition, % at 12.5 µM;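 active = mean inhibition across replicates at least about 35%, with every replicate also reaching that limit, limit read from the data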;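 note: 0% = median of neutral control wells and 100% = no fluorescence left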
S100A4 MyoIIA = inhibitors of S100A4-myosin IIA peptide binding, primary screen, biochemical, fluorescence polarization, TAMRA-MyoIIA peptide; Protein S100-A4 (Homo sapiens), P26447; inhibition, % at 10.7 µM; 360,000 tested, 0.14% active;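 active = mean inhibition of at least 70% across replicates, with every replicate also reaching that level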
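assay system = human S100A4 monomer with TAMRA-labelled myosin IIA peptide | also added = labelled myosin peptide probe, 5 nM | incubation = 5 min between mix addition and reading | control set = DMSO and TFP controls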
ARNT TACC3 PPI = disruptors of ARNT/TACC3 protein interaction, primary screen, biochemical, AlphaScreen, single concentration; Transforming acidic coiled-coil-containing protein 3 (Homo sapiens), Q9Y6A5; AlphaScreen His-ARNT PAS-B/GST-TACC3 binding, luminescence; TACC3 fragment carries E629A point mutation; inhibition, % at 9.99 µM; 390,000 tested, 0.66% active; AID 623870, 2012;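 active = mean inhibition of replicates at least 50% and at least half of replicates each reaching 50%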;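 note: 0% = complete ARNT plus TACC3 wells and 100% = ARNT alone without TACC3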
ERAP1 inh = human ERAP1 aminopeptidase inhibitors, primary screen, biochemical, single point, plate reader. recombinant ERAP1, Leu-AMC fluorescence, 60 min. 340,000 tested, 0.15% active. inhibition, % at 10.7 µM;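 active = mean replicate inhibition of at least 30%, or all replicates individually reaching that 30% level; inactive = mean below 30% and not every replicate reaching it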;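 note: 0% = neutral control wells and 100% = L-leucinethiol positive control wells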
Target sequence (Q9NZ08 whole entry, looked up): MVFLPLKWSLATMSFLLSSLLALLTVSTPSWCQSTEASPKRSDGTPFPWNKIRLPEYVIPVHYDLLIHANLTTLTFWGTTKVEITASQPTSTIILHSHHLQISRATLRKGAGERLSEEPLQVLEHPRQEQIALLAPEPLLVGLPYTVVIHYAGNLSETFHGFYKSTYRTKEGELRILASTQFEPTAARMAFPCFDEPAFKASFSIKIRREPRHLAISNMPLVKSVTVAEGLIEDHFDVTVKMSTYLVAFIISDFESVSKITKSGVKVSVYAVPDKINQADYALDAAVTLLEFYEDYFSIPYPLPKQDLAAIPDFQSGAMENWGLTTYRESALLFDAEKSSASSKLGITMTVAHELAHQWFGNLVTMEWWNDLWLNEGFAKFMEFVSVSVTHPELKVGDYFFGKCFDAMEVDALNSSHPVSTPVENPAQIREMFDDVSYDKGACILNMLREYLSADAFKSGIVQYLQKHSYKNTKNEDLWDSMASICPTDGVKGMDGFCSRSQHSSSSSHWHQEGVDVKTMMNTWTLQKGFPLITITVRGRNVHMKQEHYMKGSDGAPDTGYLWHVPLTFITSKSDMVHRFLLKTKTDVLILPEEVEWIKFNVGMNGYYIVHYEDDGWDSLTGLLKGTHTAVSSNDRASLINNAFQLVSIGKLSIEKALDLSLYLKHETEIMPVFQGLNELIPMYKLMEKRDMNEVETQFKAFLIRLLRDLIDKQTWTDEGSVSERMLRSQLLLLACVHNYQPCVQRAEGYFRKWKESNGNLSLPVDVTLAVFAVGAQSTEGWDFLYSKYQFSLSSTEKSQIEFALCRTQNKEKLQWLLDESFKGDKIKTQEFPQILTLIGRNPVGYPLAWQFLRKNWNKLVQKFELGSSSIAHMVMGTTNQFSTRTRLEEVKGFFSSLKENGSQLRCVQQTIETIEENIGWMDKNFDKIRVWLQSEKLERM
rRNA inh HTS = reduced GFP signal of wild-type E. coli, primary screen, bacterial rRNA inhibitor project, GFP/RFP fluorescence, OD600, single point. 350,000 tested, 1.6% active. E. coli WT GFP vs humanized-ribosome RFP mutants, 24 h; stronger effect = lower value; DMSO median 0, no signal -100. GFP signal change (wild-type ribosome), % (test concentration not listed). AID 720706, 2013;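 active = significant combined selectivity score with lowered wild-type GFP, culture density cut under 30%, mutant RFP and density less affected; inactive = any of these conditions unmet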
PGC1a acetyl inh = inhibitors of PGC1a acetylation signal, primary screen, cell-based, U2OS, AlphaScreen, inhibitor mode; inhibition, % at 15.6 µM; AlphaScreen anti-acetyl-lysine; with virally co-expressed GCN5 acetyltransferase; 350,000 tested, 0.17% active;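 active = every replicate shows inhibition of at least 40%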;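 note: 0% = neutral control wells and 100% = positive control wells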
* = called active by the depositor; · = not tested or not shown.

SMILES	Casp6 inh	S100A4 MyoIIA	ARNT TACC3 PPI	ERAP1 inh	rRNA inh HTS	PGC1a acetyl inh
COc1ccc(OCCn2cc(/C=N/NC(=O)c3ccncc3)c3ccccc32)cc1	7	1	11	-1	-20*	·
O=C1C(c2ccccc2)c2ccccc2N1Cc1ccccc1 (stereo unspecified)	5	0	-28	2	-20*	8
CCOC(=O)C1=C(C)NC(=O)NC1c1ccco1 (stereo unspecified)	46*	10	4	-2	13	1
COc1ccccc1C(=O)N1C[C@H]2[C@@H](c3ccccc31)[C@H](CO)N2C(=O)C1CCOCC1	-1	-13	-2	1	-2	-2
COc1ccc(C[C@@H]2CCn3cc(nn3)COC[C@H](Cc3ccccc3)NC2=O)cc1	5	6	·	1	2	·
COc1ccc2[nH]cc(CCNC(=S)NCCc3ccccc3)c2c1	1	-6	3	3	-35*	·
CN(C)C(=O)CN1c2cccc3cccc(c23)S1(=O)=O	-1	-9	-7	0	11	8
O=C(Nc1ccc(F)cc1)N[C@H]1C=C[C@@H](CC(=O)N2CCCCC2)O[C@@H]1CO	1	1	·	0	0	-7
O=C(CSc1nnc(Nc2ccccc2F)s1)NCc1ccco1	·	·	5	·	·	0
O=C(N/N=C/c1ccccn1)c1cccc(NC(=O)c2ccccc2Cl)c1	-1	2	63*	-4	-14	·
CCN1C(=O)[C@H]2[C@@H](c3ccc(C)cc3)N3C(=O)N(c4ccc(C)cc4)C(=O)[C@@]3(Cc3ccc(Cl)cc3)[C@H]2C1=O	0	-5	0	-3	-28*	-3
COc1ccccc1/C=C/C(=O)NC(=S)NCC1CCCO1 (stereo unspecified)	·	3	8	-2	-25*	10
CN1CCN(C(=O)C[C@@H]2CC[C@H]3[C@@H](COC[C@H](O)CN3CC3CC3)O2)CC1	-156	4	-3	-2	1	6
CCS(=O)(=O)Nc1ccc2c(c1)C(=O)N(C)[C@@H]1CC[C@H](CC(=O)NC)O[C@@H]1CO2	2	15	-2	0	-1	-3
CN(C)c1ccc(CNc2nc(-c3ccccc3)nn2S(C)(=O)=O)cc1	-2	9	·	0	-23*	-4
CCCCCCNc1c([N+](=O)[O-])c(=O)sc2ccccc12	0	5	3	2	-24*	-2
COc1ccc(O)c(/C=N/Nc2nc3ccccc3[nH]2)c1	6	2	-13	-21	-40	-2
O=C(CN1C(=O)c2ccccc2S1(=O)=O)Nc1ccon1	-4	12	-6	-5	9	-3
COCC#Cc1ccc2c(c1)O[C@H](CN(C)S(=O)(=O)c1cccc(F)c1)[C@@H](C)CN([C@@H](C)CO)S2(=O)=O	2	0	4	-3	-9	-11
CC(/C=C/c1ccc(O)cc1)=NNc1ccccc1	1	2	-1	-5	-21*	2
CC(C)C1C(c2ccccc2)N(C)C(c2ccccc2)CC1(O)c1ccccc1 (stereo unspecified)	0	-4	-2	0	-30*	-3
Cc1ccc(S(=O)(=O)Nc2ccc3c(c2)C(=O)N([C@@H](C)CO)C[C@H](C)[C@@H](CN(C)C(=O)CCCN(C)C)OCCCC[C@H](C)O3)cc1	-5	-1	-6	-1	5	11
C[C@@H]1CN([C@H](C)CO)S(=O)(=O)c2ccc(-c3cccc(C#N)c3)cc2O[C@H]1CN(C)C(=O)c1cccnc1	0	-4	-4	0	1	9
COc1ccccc1CN(C)CC(=O)Nc1ccc(Cl)cc1C(F)(F)F	-1	1	-3	4	-34*	·
CC(C)Cc1nc2sc3c(c2c(=O)n1N)CC(C(C)C)OC3 (stereo unspecified)	-2	1	0	-1	5	-8
SMILES	Casp6 inh	S100A4 MyoIIA	ARNT TACC3 PPI	ERAP1 inh	rRNA inh HTS	PGC1a acetyl inh
COC(=O)c1ccccc1OCCOCCOc1cccc2ccc(C)nc12	-1	-9	-2	-1	-28*	·
CC1CCN(Cc2cc(=O)oc3ccc4ccccc4c23)CC1	2	-4	5	5	-23*	·
CCCNC(=O)C[C@@H]1CC[C@H]2[C@@H](COc3ccc(NC(=O)c4ccc(OC)cc4)cc3C(=O)N2C)O1	·	·	2	·	0	9
Cc1cccc(S(=O)(=O)N[C@H]2CC[C@@H](CCn3cc(-c4ccccn4)nn3)O[C@H]2CO)c1	-3	25	·	0	-3	7
C[C@H](CO)N1C[C@H](C)[C@H](CN(C)Cc2ccc(Oc3ccccc3)cc2)Oc2ccc(NC(=O)C3CC3)cc2CC1=O	·	7	4	3	4	-3
COc1ccc(OC)c(-c2nnc3n2N=C(c2ccc(OC)c(OC)c2)CS3)c1	6	3	18	2	-19*	·
CN(C)C(=O)c1ccc(-c2ccccc2[C@H]2[C@H](C#N)N(C(=O)C3CCCC3)[C@H]2CO)cc1	2	-18	·	-1	11	·
Cc1cccc(C)c1OCc1n[nH]c(=S)n1-c1ccccc1	-2	-2	0	·	-29*	·
NCCCCc1ccc2ccc3cccc4ccc1c2c34	-3	-1	9	3	-19*	-6
CC1OC2CC(=O)OC2C2=C1C(=O)c1c(O)cccc1C2=O (stereo unspecified)	85*	-18	·	21	·	78*
O=C(C[n+]1cccc(CNC(=O)c2ccc(OC(F)F)cc2)c1)Nc1ccc(F)cc1	3	-1	-4	8	-19*	·
Oc1cc(NCc2ccc(Cl)cc2)cc2cccnc12	18	0	37*	·	5	6
CCC(=O)Nc1c(C#N)c2nc3ccccc3nc2n1-c1ccc(C)cc1	54*	1	-4	-18	-7	-6
CC(=O)Nc1ccc2c(c1)Cc1cc(N3C(=O)C=CC3=O)ccc1-2	-1	-8	-12	34*	-28*	11
COc1ccc(OC)c(-c2nnc3n2N=C(c2ccc(OC)c(OC4CCCC4)c2)CS3)c1	4	-26	·	1	-26	·
CCOC(=O)C1=CCN(S(=O)(=O)c2cccc(Cl)c2)C1c1cccc(Cl)c1 (stereo unspecified)	-1	2	·	-5	-12	·
O=C(C[C@H]1C=C[C@H](NS(=O)(=O)c2ccc(F)cc2)[C@H](CO)O1)NC1CCC1	-2	6	24	-5	4	9

Screening results: PubChem, Broad Institute
